{"source": "paper PMC6373376", "about": "(Clinical Pharmacokinetics, 2018)", "key": {"[1]": {"assay_type": "in vivo, human", "details": "for Tlag / Tmax: median (range)"}, "[2]": {"test": "Study A: safety/tolerability", "assay_type": "in vivo, human", "in_short": "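Healthy adults; open-label, two-period, single-sequence design. Period 1: single oral 4 mg test compound on day 1. Period 2: azole CYP2C9 inhibitor 200 mg twice on day 1, then 200 mg once daily days 2–19, with 4 mg test compound on day 3. Washout 14–21 days. Safety covered all AEs and SAEs, physical exams, vital signs, ECG and lab tests, in everyone given at least one dose.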"}, "[3]": {"assay_type": "in vivo, human", "details": "for T½ / Tlag / AUC(0-t) / AUC(0-inf) / Cmax / Tmax / half-life / Vd/F: Study B part 1, siponimod 0.25 mg single dose; for AUC / AUC(0-t) / AUC(0-inf) / Cmax / Tmax / half-life / Vd/F: human, plasma, oral, 0.25 mg; for AUC: AUC24, Study B part 1, siponimod 0.25 mg single dose; for AUC(0-t): AUClast; for half-life: T½; for Vd/F: VZ/F"}, "[4]": {"details": "same dosing regimen, ref unpublished data; cited from earlier work"}, "CYP2C9": {"test_system": "CYP2C9", "details": "cited from earlier work"}, "CYP3A4": {"test_system": "CYP3A4", "details": "cited from earlier work"}, "[5]": {"assay_type": "in vivo, human"}, "[6]": {"details": "cited from earlier work"}, "[7]": {"details": "cited from earlier work", "remark": "listed apart in the source"}, "[8]": {"details": "cited from earlier work", "remark": "listed apart in the source"}, "[9]": {"test": "Study B: safety/tolerability", "assay_type": "in vivo, human", "in_short": "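Healthy subjects genotyped for CYP2C9. Part 1: single oral 0.25 mg test compound to *1/*1 (n = 12), *2/*3 (n = 6) and *3/*3 (n = 6), then 42-day washout. Part 2: poor metabolisers only, 0.25 mg on days 1–2 and 0.5 mg on day 3. Safety covered all AEs and SAEs, cardiac monitoring, haematology, blood chemistry and urinalysis, in all dosed subjects.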"}, "[10]": {"details": "CYP2C9*1/*1, geometric mean (CV%)"}, "[11]": {"details": "CYP2C9*2/*3, geometric mean (CV%)"}, "[12]": {"details": "CYP2C9*3/*3, geometric mean (CV%)"}, "[13]": {"details": "single-ascending dose 0.1–75 mg"}}, "note": "Where two headings read alike, the source gives them in different places."}
{"smiles": "CCc1cc(/C(C)=N/OCc2ccc(C3CCCCC3)c(C(F)(F)F)c2)ccc1CN1CC(C(=O)O)C1", "note": "[Siponimod]", "values": [{"measurement": "Increase in Cmax in the presence of fluconazole", "setting": "[1]; Study A", "value": 10, "unit": "%"}, {"measurement": "Tlag", "setting": "[1]; Study A, siponimod 4 mg + steady-state fluconazole", "value": "0 (0–0) h"}, {"measurement": "CL/F", "setting": "[1]; Study A, siponimod 4 mg alone, geometric mean (CV%)", "value": 3.6, "unit": "L/h"}, {"measurement": "Tlag", "setting": "[1]; Study A, siponimod 4 mg alone", "value": "0.25 (0–0.5) h"}, {"measurement": "Tmax", "setting": "[1]; Study A, siponimod 4 mg alone", "value": "4.0 (2.0–8.1) h"}, {"measurement": "AUC(0-inf)", "setting": "[1]; human, plasma, oral, 4 mg", "value": 1120, "unit": "ng·h/mL"}, {"measurement": "Cmax", "setting": "[1]; human, plasma, oral, 4 mg", "value": 31.2, "unit": "ng/mL"}, {"measurement": "Vd/F", "setting": "[1]; human, plasma, oral, 4 mg", "value": 210, "unit": "L"}, {"measurement": "Tmax", "setting": "[1]; human, plasma, oral, 4 mg, Tmax, Study A, siponimod 4 mg alone", "value": "~4", "unit": "h"}, {"measurement": "AUC(0-t)", "setting": "[1]; human, plasma, po, 4 mg", "value": 1110, "unit": "ng·h/mL"}, {"measurement": "Deaths or SAEs", "setting": "[2]; Study A", "value": "No deaths or SAEs were reported"}, {"measurement": "Subjects who experienced AEs", "setting": "[2]; Study A period 1, siponimod 4 mg alone", "value": 79, "unit": "%"}, {"measurement": "Subjects who experienced AEs", "setting": "[2]; Study A period 2, siponimod + fluconazole", "value": 73, "unit": "%"}, {"measurement": "T½", "setting": "[3]; [10]", "value": "28.1 (18.5) h"}, {"measurement": "Tlag", "setting": "[3]; CYP2C9*1/*1, median (range)", "value": "0.25 (0.00–0.50) h"}, {"measurement": "T½", "setting": "[3]; [11]", "value": "50.9 (31.7) h"}, {"measurement": "Tlag", "setting": "[3]; CYP2C9*2/*3, median (range)", "value": "0.25 (0.00–0.50) h"}, {"measurement": "Tlag", "setting": "[3]; CYP2C9*3/*3, median (range)", "value": "0.50 (0.00–0.50) h"}, {"measurement": "AUC", "setting": "[3]; [10]", "value": 31.6, "unit": "ng·h/mL"}, {"measurement": "AUC", "setting": "[3]; [11]", "value": 44.7, "unit": "ng·h/mL"}, {"measurement": "AUC", "setting": "[3]; [12]", "value": 42.7, "unit": "ng·h/mL"}, {"measurement": "AUC(0-t)", "setting": "[3]; [10]", "value": 68.6, "unit": "ng·h/mL"}, {"measurement": "AUC(0-t)", "setting": "[3]; [11]", "value": 140, "unit": "ng·h/mL"}, {"measurement": "AUC(0-t)", "setting": "[3]; [12]", "value": 266, "unit": "ng·h/mL"}, {"measurement": "AUC(0-inf)", "setting": "[3]; [10]", "value": 70.5, "unit": "ng·h/mL"}, {"measurement": "AUC(0-inf)", "setting": "[3]; [11]", "value": 144, "unit": "ng·h/mL"}, {"measurement": "AUC(0-inf)", "setting": "[3]; [12]", "value": 271, "unit": "ng·h/mL"}, {"measurement": "Cmax", "setting": "[3]; [11]", "value": 2.45, "unit": "ng/mL"}, {"measurement": "Cmax", "setting": "[3]; [12]", "value": 2.35, "unit": "ng/mL"}, {"measurement": "Tmax", "setting": "[3]; CYP2C9*1/*1, median (range)", "value": 4, "unit": "h"}, {"measurement": "Tmax", "setting": "[3]; CYP2C9*2/*3, median (range)", "value": 5, "unit": "h"}, {"measurement": "Tmax", "setting": "[3]; CYP2C9*3/*3, median (range)", "value": 4, "unit": "h"}, {"measurement": "half-life", "setting": "[3]; [11]", "value": 51, "unit": "h"}, {"measurement": "half-life", "setting": "[3]; [12]", "value": 126, "unit": "h"}, {"measurement": "Vd/F", "setting": "[3]; [10]", "value": 144, "unit": "L"}, {"measurement": "Vd/F", "setting": "[3]; [11]", "value": 127, "unit": "L"}, {"measurement": "Vd/F", "setting": "[3]; [12]", "value": 167, "unit": "L"}, {"measurement": "Tmax observed in historical data", "setting": "[4]", "value": 1.35, "unit": "h"}, {"measurement": "Contribution of CYP2C9 to metabolism (formation of M5)", "setting": "CYP2C9", "value": 79.2, "unit": "%"}, {"measurement": "Contribution of the CYP2C9 pathway to total metabolic clearance (fm)", "setting": "CYP2C9; determined in vitro", "value": 79, "unit": "%"}, {"measurement": "Contribution of CYP3A4 to metabolism (formation of M5)", "setting": "CYP3A4", "value": 18.5, "unit": "%"}, {"measurement": "AUC24 on day 3 higher versus the dose titration study data", "setting": "[5]; Study B part 2, CYP2C9*2/*3, comparison with ref 15", "value": 1.4, "unit": "fold"}, {"measurement": "AUC24 on day 3 higher versus the dose titration study data", "setting": "[5]; Study B part 2, CYP2C9*3/*3, comparison with ref 15", "value": 1.7, "unit": "fold"}, {"measurement": "Tmax", "setting": "[5]; human, plasma, po, 0.5 mg", "value": 6, "unit": "h"}, {"measurement": "AUC", "setting": "[5]; human, plasma, po, 0.5 mg, AUC24, Study B part 2, day 3, CYP2C9*2/*3, mean", "value": 125, "unit": "ng·h/mL"}, {"measurement": "AUC", "setting": "[5]; human, plasma, po, 0.5 mg, AUC24, Study B part 2, day 3, CYP2C9*3/*3, mean", "value": 148, "unit": "ng·h/mL"}, {"measurement": "Predicted increase in siponimod AUC in the presence of fluconazole", "setting": "[6]; SimCYP simulation", "value": "two to three"}, {"measurement": "First-pass effect estimated by SimCYP", "setting": "[6]; ref unpublished data", "value": "~5 % of the administered dose"}, {"measurement": "Tolerability of multiple doses", "setting": "[7]; doses up to 20 mg daily for 28 days", "value": "well tolerated"}, {"measurement": "Time to steady-state of plasma siponimod", "setting": "[7]; multiple-ascending dose 0.3–20 mg, 28 days, 48 healthy subjects", "value": "approximately 6 days"}, {"measurement": "Effective elimination half-life (T½)", "setting": "[7]; multiple-ascending dose 0.3–20 mg, range", "value": "22 to 38", "unit": "h"}, {"measurement": "Single-dose maximum tolerated dose (MTD)", "setting": "[8]; healthy subjects, single-ascending dose range study, ref unpublished data", "value": 25, "unit": "mg"}, {"measurement": "Earliest time measurable in plasma postdose", "setting": "[8]; single-ascending dose 0.1–75 mg, 98 healthy subjects", "value": 0.25, "unit": "h"}, {"measurement": "Time at which Cmax was reached postdose", "setting": "[8]; [13]", "value": "3 to 8", "unit": "h"}, {"measurement": "Time at which Cmax was reached, minimum–maximum", "setting": "[8]; [13]", "value": "0.25 to 24", "unit": "h"}, {"measurement": "T½, mean range", "setting": "[8]; single-ascending dose study, ref unpublished data", "value": "27 to 57", "unit": "h"}, {"measurement": "Deaths or SAEs", "setting": "[9]; Study B", "value": "No deaths or SAEs were reported"}, {"measurement": "Subjects reporting at least one AE", "setting": "[9]; Study B part 2, 12 subjects", "value": 25, "unit": "%"}, {"measurement": "Headache (most prevalent AE) incidence", "setting": "[9]; Study B, in both parts", "value": 8.3, "unit": "%"}]}
